How the values were obtained:
Heart [1] = experiment: Antiarrhythmic activity in Hartley guinea pig atria assessed as change in maximum driving rate at 60.2 uM/l after 5 mins; assay type: functional, Cavia porcellus
In short: (§1)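 Spontaneously beating isolated atria held under initial tension; bath fluid changed every 10 min; stabilised about 1 h. Maximum driving rate found with 1-ms square pulses at 50% above threshold voltage, 10 s every 30 s; the frequency just before failure of following is the MDR. Control is the mean of two determinations. Spontaneous rate recorded by tachograph. Values are % change from control at peak response, generally 5–30 min.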

Mus musculus [2] = experiment: Toxicity in ip dosed Swiss-Webster albino mouse; assay type: organism-based; settings: in vivo
Heart [3] = experiment: Antiarrhythmic activity in Hartley guinea pig atria assessed as change in spontaneous rate at 60.2 uM/l after 5 mins; assay type: functional, Cavia porcellus; in short: as §1
Homo sapiens [4] = species: Homo sapiens; experiment: Drug absorption in buccal cavity in human at pH 7.50 after 5 mins by UV spectrometry; assay type: ADME, organism-based; settings: in vivo, other, pH 7.5, 5 min
In short: (§2)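 3 mg compound in 25 ml buffer (0.1 M phosphate pH 5.50 or 7.50; tetraborate pH 9.30) swished in the mouth for 5 min, expelled, and combined with a 10 ml water rinse. Made up to 50 ml; aliquot basified to pH 10 and ether-extracted, then back-extracted into 0.1 N HCl. UV absorbance read at λmax against Beer's law plots; the unrecovered fraction is taken as % absorbed. One to three subjects.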

Mus musculus [5] = experiment: Antiarrhythmic activity in ip dosed Swiss-Webster albino mouse assessed as prevention of chloroform-induced ventricular fibrillation; assay type: functional, Heart
Homo sapiens [6] = species: Homo sapiens; experiment: Drug absorption in buccal cavity in human at pH 9.3 after 5 mins by UV spectrometry; assay type: ADME, organism-based; settings: in vivo, other, pH 9.3, 5 min; in short: as §2
[7] = Therapeutic index, ratio of LD50 for toxicity to ED50 for antiarrhythmic activity in ip dosed Swiss-Webster albino mouse; assay type: organism-based, Heart; settings: in vivo, read-out: Ratio LD50/ED50
[8] = Dissociation constant, pKa of the compound in 0.01 M potassium hydrogen phthalate; assay type: physicochemical
In short: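 pKa by potentiometric titration with 0.01 M potassium hydrogen phthalate in a thermostated vessel, stirred, under nitrogen bubbling, using glass and calomel electrodes. pKa is the mean pH at half-neutralization from four titrations. Endpoints were taken from parallel tangents on either side of the inflection.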

Homo sapiens [9] = species: Homo sapiens; experiment: Drug absorption in buccal cavity in human at pH 5.50 after 5 mins by UV spectrometry; assay type: ADME, organism-based; settings: in vivo, other, pH 5.5, 5 min; in short: as §2
Heart [10] = experiment: Antiarrhythmic activity in Hartley guinea pig atria assessed as change in spontaneous rate at 73.4 uM/l after 5 mins; assay type: functional, Cavia porcellus; in short: as §1
Heart [11] = experiment: Antiarrhythmic activity in Hartley guinea pig atria assessed as change in maximum driving rate at 73.4 uM/l after 5 mins; assay type: functional, Cavia porcellus; in short: as §1
Heart [12] = experiment: Antiarrhythmic activity in Hartley guinea pig atria assessed as change in spontaneous rate at 65.0 uM/l after 5 mins; assay type: functional, Cavia porcellus; in short: as §1
Homo sapiens [13] = experiment: Toxicity in human assessed as numbness at 5 x 10' -5 M administered topically to buccal cavity measured up to 15 to 20 mins; assay type: organism-based; settings: in vivo, topical_or_ocular, 50 µM
Heart [14] = experiment: Antiarrhythmic activity in Hartley guinea pig atria assessed as change in maximum driving rate at 32.5 uM/l after 5 mins; assay type: functional, Cavia porcellus; in short: as §1
Heart [15] = experiment: Antiarrhythmic activity in Hartley guinea pig atria assessed as reversible decrease in maximum driving rate compound treated for 5 mins measured up to 2 hrs post washout; assay type: functional, tissue-based; settings: Cavia porcellus
In short: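 After compound exposure the bath was washed out. Two MDR determinations were made every 15 min for up to 2 h to follow reversibility and recovery toward control. Bath fluid was changed every 10 min.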

Heart [16] = experiment: Antiarrhythmic activity in Hartley guinea pig atria assessed as change in maximum driving rate at 65.0 uM/l after 5 mins; assay type: functional, Cavia porcellus; in short: as §1
Heart [17] = experiment: Antiarrhythmic activity in Hartley guinea pig atria assessed as change in spontaneous rate at 32.5 uM/l after 5 mins; assay type: functional, Cavia porcellus; in short: as §1
Heart [18] = experiment: Antiarrhythmic activity in Hartley guinea pig atria assessed as change in spontaneous rate at 66.1 uM/l after 5 mins; assay type: functional, Cavia porcellus; in short: as §1
Heart [19] = experiment: Antiarrhythmic activity in Hartley guinea pig atria assessed as change in maximum driving rate at 66.1 uM/l after 5 mins; assay type: functional, Cavia porcellus; in short: as §1
Heart [20] = experiment: Antiarrhythmic activity in Hartley guinea pig atria assessed as change in spontaneous rate at 65.2 uM/l after 5 mins; assay type: functional, Cavia porcellus; in short: as §1
Heart [21] = experiment: Antiarrhythmic activity in Hartley guinea pig atria assessed as change in maximum driving rate at 65.2 uM/l after 5 mins; assay type: functional, Cavia porcellus; in short: as §1
Heart [22] = experiment: Antiarrhythmic activity in Hartley guinea pig atria assessed as change in spontaneous rate at 58.6 uM/l after 5 mins; assay type: functional, Cavia porcellus; in short: as §1
Heart [23] = experiment: Antiarrhythmic activity in Hartley guinea pig atria assessed as change in maximum driving rate at 58.6 uM/l after 5 mins; assay type: functional, Cavia porcellus; in short: as §1
Heart [24] = experiment: Antiarrhythmic activity in Hartley guinea pig atria assessed as change in maximum driving rate at 55.2 uM/l after 5 mins; assay type: functional, Cavia porcellus; in short: as §1
Heart [25] = experiment: Antiarrhythmic activity in Hartley guinea pig atria assessed as change in spontaneous rate at 55.2 uM/l after 5 mins; assay type: functional, Cavia porcellus; in short: as §1
Heart [26] = experiment: Antiarrhythmic activity in Hartley guinea pig atria assessed as change in spontaneous rate at 15.4 uM/l after 5 mins; assay type: functional, Cavia porcellus; in short: as §1
Heart [27] = experiment: Antiarrhythmic activity in Hartley guinea pig atria assessed as change in spontaneous rate at 30.8 uM/l after 5 mins; assay type: functional, Cavia porcellus; in short: as §1
Heart [28] = experiment: Antiarrhythmic activity in Hartley guinea pig atria assessed as change in maximum driving rate at 15.4 uM/l after 5 mins; assay type: functional, Cavia porcellus; in short: as §1
Heart [29] = experiment: Antiarrhythmic activity in Hartley guinea pig atria assessed as change in spontaneous rate at 61.6 uM/l after 5 mins; assay type: functional, Cavia porcellus; in short: as §1
Heart [30] = experiment: Antiarrhythmic activity in Hartley guinea pig atria assessed as change in maximum driving rate at 61.6 uM/l after 5 mins; assay type: functional, Cavia porcellus; in short: as §1
Heart [31] = experiment: Antiarrhythmic activity in Hartley guinea pig atria assessed as change in maximum driving rate at 30.8 uM/l after 5 mins; assay type: functional, Cavia porcellus; in short: as §1
Heart [32] = experiment: Antiarrhythmic activity in Hartley guinea pig atria assessed as change in maximum driving rate at 55.0 uM/l after 5 mins; assay type: functional, Cavia porcellus; in short: as §1
Heart [33] = experiment: Antiarrhythmic activity in Hartley guinea pig atria assessed as change in spontaneous rate at 55.0 uM/l after 5 mins; assay type: functional, Cavia porcellus; in short: as §1

| SMILES | LD50 (Mus musculus [2]) | Drug absorption (Homo sapiens [4]) | ED50 (Mus musculus [5]) | Drug absorption (Homo sapiens [6]) | selectivity ratio [7] | pKa [8] | Drug absorption (Homo sapiens [9]) | other results |
| --- | --- | --- | --- | --- | --- | --- | --- | --- |
| COc1ccc(C(=O)N[C@@H]2CCC[C@@H]3CCN(C)C[C@H]32)cc1OC (mixture of isomers) | 1600 | 18.9% | 164 µmol/kg | 27.1% | 9.8 | 8.89 | 16.8% | Activity (Heart [1]): -13.8%; Activity (Heart [3]): -20.2% |
| COc1ccc(C(=O)N[C@@H]2CCC[C@@H]3CCN(C)C[C@@H]32)cc1OC (mixture of isomers) | 1770 | 10.4% | 199 µmol/kg | 17.6% | 8.9 |  | 7% | Activity (Heart [1]): -9.71%; Activity (Heart [3]): -16.9% |
| CN1CC[C@H]2CCC[C@@H](NS(=O)(=O)c3ccccc3)[C@@H]2C1 (mixture of isomers) | 1113 | 20.4% | 347 µmol/kg | 37.1% | 3.3 | 8.87 | 11.9% |  |
| CN1CC[C@H]2CCC[C@@H](NC(=O)c3ccccc3)[C@@H]2C1 (mixture of isomers) | 1450 | 15.9% | 246 µmol/kg | 42.9% | 5.9 | 8.99 | 11.1% | Activity (Heart [10]): -19.3%; Activity (Heart [11]): -17.6% |
| CN1CC[C@H]2CCC[C@@H](OC(=O)c3ccc(Cl)cc3)[C@H]2C1 (mixture of isomers) | 1200 | 43.7% | 257 µmol/kg | 86.5% | 4.7 | 8.9 | 13.7% | Activity (Heart [12]): -52.3%; Activity (Homo sapiens [13]): Toxic; Activity (Heart [14]): -32.2%; Activity (Heart [15]): Dose-dependent effect; Activity (Heart [16]): -53.3%; Activity (Heart [17]): -48.6% |
| COc1ccccc1C(=O)N[C@@H]1CCC[C@@H]2CCN(C)C[C@H]21 (mixture of isomers) | 761 | 12.8% | 175 µmol/kg | 41.2% | 4.3 | 8.81 | 5.2% | Activity (Heart [18]): -25%; Activity (Heart [19]): -19.8% |
| CN1CC[C@H]2CCC[C@@H](NC(=O)c3ccc(Cl)cc3)[C@H]2C1 (mixture of isomers) | 909 | 9.3% | 209 µmol/kg | 43.2% | 4.4 |  | 6.7% | Activity (Heart [20]): -13.1%; Activity (Heart [21]): -28.5% |
| CN1CC[C@H]2CCC[C@@H](NC(=O)c3ccc(Cl)c(Cl)c3)[C@H]2C1 (mixture of isomers) | 712 | 25.1% | 73 µmol/kg | 60.6% | 9.7 | 9.05 | 20.1% | Activity (Heart [22]): -21.7%; Activity (Heart [23]): -34.1% |
| CN1CC[C@H]2CCC[C@@H](OC(=O)c3ccc(Cl)cc3)[C@@H]2C1 (mixture of isomers) | 757 | 42.7% | 146 µmol/kg | 84.7% | 5.2 | 8.75 | 17.4% | Activity (Heart [12]): -60.5%; Activity (Homo sapiens [13]): Toxic; Activity (Heart [16]): -55.8% |
| COc1ccc(C(=O)N[C@@H]2CCC[C@@H]3CCN(C)C[C@H]32)cc1 (mixture of isomers) | 1490 | 9% | 195 µmol/kg | 34.3% | 7.6 |  | 7.4% | Activity (Heart [18]): -21.5%; Activity (Heart [19]): -19.8% |
| COc1cc(C(=O)N[C@@H]2CCC[C@@H]3CCN(C)C[C@@H]32)cc(OC)c1OC (mixture of isomers) | 1170 | 14.2% | 160 µmol/kg | 23.8% | 7.3 | 9.02 | 8.1% | Activity (Heart [24]): -7%; Activity (Heart [25]): -9.8% |
| CN1CC[C@H]2CCC[C@@H](NS(=O)(=O)c3ccccc3)[C@H]2C1 (mixture of isomers) | 1460 | 17.7% | 282 µmol/kg | 30.4% | 5.2 | 9.17 | 14.9% |  |
| C=C[C@H]1C[N@@]2CC[C@H]1C[C@@H]2[C@@H](O)c1ccnc2ccc(OC)cc12 [QUINIDINE] | 533 uM/L |  |  |  |  |  |  |  |
| COc1ccccc1C(=O)N[C@@H]1CCC[C@@H]2CCN(C)C[C@@H]21 (mixture of isomers) | 847 | 5.3% | 116 µmol/kg | 35.1% | 7.3 | 9.11 | 1.2% | Activity (Heart [18]): -25.5%; Activity (Heart [19]): -23.2% |
| C=C[C@H]1CN2CC[C@H]1C[C@@H]2[C@@H](O)c1ccnc2ccc(OC)cc12 [QUINIDINE] |  |  | 160 µmol/kg |  |  |  |  | Activity (Heart [26]): -18.8%; Activity (Heart [27]): -28.6%; Activity (Heart [15]): Dose-dependent effect; Activity (Heart [28]): -13.3%; Activity (Heart [29]): -36.1%; Activity (Heart [30]): -36.3%; Activity (Heart [31]): -22.8% |
| CN1CC[C@H]2CCC[C@@H](NC(=O)c3ccccc3)[C@H]2C1 (mixture of isomers) | 1430 | 16% | 242 µmol/kg | 40.6% | 5.9 | 9.18 | 9.3% | Activity (Heart [10]): -7.2%; Activity (Heart [11]): -15.1% |
| CN1CC[C@H]2CCC[C@@H](NC(=O)c3ccc(Cl)cc3)[C@@H]2C1 (mixture of isomers) | 952 | 12.4% | 200 µmol/kg | 54.4% | 4.8 | 8.83 | 8.2% | Activity (Heart [20]): -57.4%; Activity (Heart [21]): -20% |
| COc1cc(C(=O)O[C@@H]2CCC[C@@H]3CCN(C)C[C@@H]32)cc(OC)c1OC (mixture of isomers) | 421 | 38.2% | 162 µmol/kg | 70.7% | 2.6 | 8.91 | 21.2% | Activity (Homo sapiens [13]): Toxic; Activity (Heart [32]): -32.3%; Activity (Heart [33]): -53.2% |
| COc1ccc(C(=O)N[C@@H]2CCC[C@@H]3CCN(C)C[C@@H]32)cc1 (mixture of isomers) | 1560 | 7% | 268 µmol/kg | 30.6% | 5.8 | 9.19 | 4.7% | Activity (Heart [18]): -44.2%; Activity (Heart [19]): -15.1% |

Reference: ChEMBL document CHEMBL3272033, “Physicochemical and pharmacological studies of some 8-substituted decahydroisoquinolines” (J Med Chem, 1976)
